Assay results taken from ChEMBL document CHEMBL2074468, “Identification of multispecific organic anion transporter 2 expressed predominantly in the liver” (FEBS Lett, 1998).

What was measured:
[1] = target: T1, Solute carrier family 22 member 7 (Rattus norvegicus, UniProt Q5RLM2); assay: TP_TRANSPORTER: inhibition of Salicylate uptake (salicylate: 1 uM, Enalapril: 1000 uM) in Xenopus laevis oocytes; format: functional, cell-based; settings: oocyte
T1 sequence (Q5RLM2 whole entry): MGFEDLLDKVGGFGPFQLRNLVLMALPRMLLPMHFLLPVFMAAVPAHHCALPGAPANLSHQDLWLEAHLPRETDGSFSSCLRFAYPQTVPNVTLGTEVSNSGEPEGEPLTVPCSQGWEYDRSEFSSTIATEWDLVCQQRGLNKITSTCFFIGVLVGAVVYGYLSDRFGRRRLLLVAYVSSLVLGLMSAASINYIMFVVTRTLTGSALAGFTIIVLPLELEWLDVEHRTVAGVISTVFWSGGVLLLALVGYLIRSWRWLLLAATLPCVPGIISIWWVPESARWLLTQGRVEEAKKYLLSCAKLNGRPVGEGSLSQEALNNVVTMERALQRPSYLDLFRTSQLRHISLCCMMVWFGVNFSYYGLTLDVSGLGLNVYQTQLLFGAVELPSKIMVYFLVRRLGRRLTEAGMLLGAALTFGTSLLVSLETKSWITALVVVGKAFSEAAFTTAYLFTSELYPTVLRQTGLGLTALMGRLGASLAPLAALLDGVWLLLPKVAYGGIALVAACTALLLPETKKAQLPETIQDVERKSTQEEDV
Outline: (§1)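 Rat liver NLT/OAT2 (L5) cRNA (10 ng capped) was injected into defolliculated oocytes, which were kept 2–3 days at 18°C in gentamicin Barth's, pH 7.4. Uptake of 1 μM [14C]salicylate was measured in ND96 (pH 7.4) at room temperature, with or without inhibitor (1 mM; BSP 250 μM). Results are % of L5-mediated uptake without inhibitor, mean±S.E.M., n=5–8 oocytes.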

[2] = target: T1, Solute carrier family 22 member 7; assay: (§2) TP_TRANSPORTER: uptake in Xenopus laevis oocytes; format: functional, cell-based; settings: oocyte
Outline: (§3)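 Oocytes were injected with 10 ng capped L5 cRNA or left as controls, then held 2–3 days at 18°C. Radiolabeled substrates ([14C]α-ketoglutarate 7 μM, [3H]PGE2 6 nM, [3H]methotrexate 1 μM, [14C]acetylsalicylate 20 μM, [14C]PAH 20 μM) were taken up for 1 h in ND96, pH 7.4, at room temperature. Mean±S.E.M., n=5–8.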

[3] = target: T1, Solute carrier family 22 member 7; assay: TP_TRANSPORTER: inhibition of Salicylate uptake (salicylate: 1 uM, Rifampicin: 1000 uM) in Xenopus laevis oocytes; format: functional, cell-based; settings: oocyte; outline: as §1
[4] = target: T1, Solute carrier family 22 member 7; assay: TP_TRANSPORTER: inhibition of Salicylate uptake (salicylate: 1 uM, ICG: 1000 uM) in Xenopus laevis oocytes; format: functional, cell-based; settings: oocyte; outline: as §1
[5] = target: T1, Solute carrier family 22 member 7; assay: TP_TRANSPORTER: inhibition of Salicylate uptake (salicylate: 1 uM, BSP: 250 uM) in Xenopus laevis oocytes; format: functional, cell-based; settings: oocyte; outline: as §1
[6] = target: T1, Solute carrier family 22 member 7; assay: TP_TRANSPORTER: inhibition of Salicylate uptake (salicylate: 1 uM, Cefoperazone: 1000 uM) in Xenopus laevis oocytes; format: functional, cell-based; settings: oocyte; outline: as §1
[7] = substrate: O=C(O)c1ccccc1O; assay: cells, lysate or membranes named
[8] = substrate: O=C(O)CCC(=O)C(=O)O; assay: as §2; format: functional, cell-based, Oocyte; outline: as §3

For `CCOC(=O)[C@H](CCc1ccccc1)N[C@@H](C)C(=O)N1CCC[C@H]1C(=O)O`, the Activity [1] was “inhibitor [(at a rough estimate) 80 % of control]”.

With `CC(=O)Oc1ccccc1C(=O)O` [ASPIRIN] the Activity [2] was “substrate [+]”.

In the case of `Nc1ccc(C(=O)NCC(=O)O)cc1` [AMINOHIPPURIC ACID], the Activity [2] is reported as “substrate [+]”.

For `CO[C@H]1/C=C/O[C@@]2(C)Oc3c(C)c(O)c4c(O)c(c(/C=N/N5CCN(C)CC5)c(O)c4c3C2=O)NC(=O)/C(C)=C\C=C\[C@H](C)[C@H](O)[C@@H](C)[C@@H](O)[C@@H](C)[C@H](OC(C)=O)[C@@H]1C` [RIFAMPIN], the Activity [3] was “inhibitor [(at a rough estimate) 15 % of control]”.

For `CC1(C)C(/C=C/C=C/C=C/C=C2/N(CCCCS(=O)(=O)[O-])c3ccc4ccccc4c3C2(C)C)=[N+](CCCCS(=O)(=O)[O-])c2ccc3ccccc3c21.[Na+]` [INDOCYANINE GREEN], the Activity [4] was “inhibitor [(at a rough estimate) 10 % of control]”.

In the case of `CC[N+](CC)(CC)CC` [TETRYLAMMONIUM], the Activity [2] is reported as “is not a substrate [-]”.

With `O=C1OC(c2ccc(O)c(S(=O)(=O)[O-])c2)(c2ccc(O)c(S(=O)(=O)[O-])c2)c2c(Br)c(Br)c(Br)c(Br)c21.[Na+].[Na+]` [SULFOBROMOPHTHALEIN SODIUM] the Activity [5] was “inhibitor [(at a rough estimate) <5 % of control]”.

For `CN(Cc1cnc2nc(N)nc(N)c2n1)c1ccc(C(=O)N[C@@H](CCC(=O)O)C(=O)O)cc1` [METHOTREXATE], the Activity [2] was “substrate [+]”.

With `CCCCC[C@H](O)/C=C/[C@H]1[C@H](O)CC(=O)[C@@H]1C/C=C\CCCC(=O)O` [DINOPROSTONE] the Activity [2] was “substrate [+]”.

In the case of `CCN1CCN(C(=O)N[C@@H](C(=O)N[C@@H]2C(=O)N3C(C(=O)O)=C(CSc4nnnn4C)CS[C@H]23)c2ccc(O)cc2)C(=O)C1=O` [CEFOPERAZONE], the Activity [6] is reported as “inhibitor [(at a rough estimate) 15 % of control]”.

B1: Solute carrier family 22 member 7 (Rattus norvegicus) (protein)
chain: T1 sequence (Q5RLM2 whole entry)
B1 was tested, and the Km [7] was 88.8 µM and the Km [8] was 17.8 µM.
